Data reported in ChEMBL document CHEMBL2390849, “Glycosylation enhances the anti-migratory activities of isomalyngamide A analogs” (Eur J Med Chem, 2013).
Activity calls are given as the source filed them. The rule behind the calls is not given here.

Experiments:
MDA-MB-231 [1] = test: Inhibition of human MDA-MB-231 cell adhesion to fibronectin at 10 to 30 uM after 48 hrs by crystal violet staining-based spectrophotometric analysis relative to control; assay type: functional
How it was run: (§1)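 Cells pretreated 48 h with compound, trypsinized, and resuspended at 2 × 10^5 cells/mL in DMEM with 0.1% BSA. Added to wells coated overnight at 4 °C with fibronectin or collagen IV ([…] as printed), then blocked with 0.1% BSA. Adhesion 60 min at 37 °C. Adherent cells fixed in 10% formaldehyde and stained with 0.05% crystal violet. Dye extracted, A595 read. Reported as percent of untreated control, triplicate.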

MDA-MB-231 [2] = test: Inhibition of human MDA-MB-231 cell invasion at 20 to 30 uM after 24 hrs by Transwell assay; assay type: functional, cell-based
How it was run: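 Transwell inserts with 8 µm pores precoated with Matrigel. Cells seeded at 8 × 10^4 cells/mL in serum-free medium with compound or DMSO, 24 h. Lower wells hold 5% FBS-containing medium as chemoattractant. Invaded cells fixed and stained, then counted in three random fields. Run in triplicate, expressed as percent of untreated control.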

MDA-MB-231 [3] = test: Antimigratory activity against human MDA-MB-231 cells at 25 uM after 24 hrs by scratch wound healing assay; assay type: functional, cell-based
How it was run: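 Cells grown overnight at 37 °C to a confluent monolayer in duplicate wells, then scratched with a pipette tip. Migration into the wound photographed at 0 and 24 h at 100× magnification.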

MDA-MB-231 [4] = test: Cytotoxicity against human MDA-MB-231 cells at 10 to 30 uM after 48 hrs by MTT assay; assay type: functional, cell-based
MDA-MB-231 [5] = test: Effect on RAC1 expression level in human MDA-MB-231 cells at 10 to 30 uM after 24 hrs by Western blotting analysis; assay type: functional, cell-based
How it was run: (§2)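 Cells treated 24 h with the indicated concentrations. Lysates immunoblotted with antibodies to total FAK, phospho-FAK (Y397), total paxillin and Rac1, with β-actin as internal control. Bands detected by enhanced chemiluminescence.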

MDA-MB-231 [6] = test: Effect on paxillin expression level in human MDA-MB-231 cells after 24 hrs by Western blotting analysis; assay type: functional, cell-based; how it was run: as §2
MDA-MB-231 [7] = test: Effect on FAK expression level in human MDA-MB-231 cells at 10 to 30 uM after 24 hrs by Western blotting analysis; assay type: functional, cell-based; how it was run: as §2
[8] = biological target: Focal adhesion kinase 1 (Homo sapiens) (UniProt Q05397); test: Inhibition of FAK phosphorylation at Tyr397 in human MDA-MB-231 cells after 24 hrs by Western blotting analysis; assay type: cell-based; how it was run: as §2
MDA-MB-231 [9] = test: Inhibition of human MDA-MB-231 cell adhesion to fibronectin at 30 uM after 48 hrs by crystal violet staining-based spectrophotometric analysis relative to control; assay type: functional; conditions: MDA-MB-231, 48 h; how it was run: as §1
MDA-MB-231 [10] = test: Inhibition of human MDA-MB-231 cell adhesion to fibronectin at 20 uM after 48 hrs by crystal violet staining-based spectrophotometric analysis relative to control; assay type: functional; conditions: MDA-MB-231, 48 h; how it was run: as §1
MDA-MB-231 [11] = test: Inhibition of human MDA-MB-231 cell adhesion to fibronectin at 10 uM after 48 hrs by crystal violet staining-based spectrophotometric analysis relative to control; assay type: functional; conditions: MDA-MB-231, 48 h; how it was run: as §1
MDA-MB-231 [12] = test: Inhibition of human MDA-MB-231 cell adhesion to collagen 4 after 48 hrs by crystal violet staining-based spectrophotometric analysis; assay type: functional; how it was run: as §1
MDA-MB-231 [13] = test: Inhibition of human MDA-MB-231 cell adhesion to fibronectin after 48 hrs by crystal violet staining-based spectrophotometric analysis; assay type: functional; how it was run: as §1
MDA-MB-231 [14] = test: Antimigratory activity against human MDA-MB-231 cells after overnight incubation by Boyden chamber assay; assay type: functional, cell-based
How it was run: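 Boyden chamber (8 µm polycarbonate membrane coated with Matrigel, […] as printed). Cells trypsinized into serum-free medium at 2.5 × 10^5 cells/mL containing test agent, placed in upper chamber. Lower chamber holds medium with 5% FBS as chemoattractant. Overnight at 37 °C. Transmigrated cells fixed in methanol, Giemsa-stained, counted in three random fields. IC50 is the mean of three independent experiments.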

Chain of Focal adhesion kinase 1 (Homo sapiens) (Q05397 2-1052 limits assumed): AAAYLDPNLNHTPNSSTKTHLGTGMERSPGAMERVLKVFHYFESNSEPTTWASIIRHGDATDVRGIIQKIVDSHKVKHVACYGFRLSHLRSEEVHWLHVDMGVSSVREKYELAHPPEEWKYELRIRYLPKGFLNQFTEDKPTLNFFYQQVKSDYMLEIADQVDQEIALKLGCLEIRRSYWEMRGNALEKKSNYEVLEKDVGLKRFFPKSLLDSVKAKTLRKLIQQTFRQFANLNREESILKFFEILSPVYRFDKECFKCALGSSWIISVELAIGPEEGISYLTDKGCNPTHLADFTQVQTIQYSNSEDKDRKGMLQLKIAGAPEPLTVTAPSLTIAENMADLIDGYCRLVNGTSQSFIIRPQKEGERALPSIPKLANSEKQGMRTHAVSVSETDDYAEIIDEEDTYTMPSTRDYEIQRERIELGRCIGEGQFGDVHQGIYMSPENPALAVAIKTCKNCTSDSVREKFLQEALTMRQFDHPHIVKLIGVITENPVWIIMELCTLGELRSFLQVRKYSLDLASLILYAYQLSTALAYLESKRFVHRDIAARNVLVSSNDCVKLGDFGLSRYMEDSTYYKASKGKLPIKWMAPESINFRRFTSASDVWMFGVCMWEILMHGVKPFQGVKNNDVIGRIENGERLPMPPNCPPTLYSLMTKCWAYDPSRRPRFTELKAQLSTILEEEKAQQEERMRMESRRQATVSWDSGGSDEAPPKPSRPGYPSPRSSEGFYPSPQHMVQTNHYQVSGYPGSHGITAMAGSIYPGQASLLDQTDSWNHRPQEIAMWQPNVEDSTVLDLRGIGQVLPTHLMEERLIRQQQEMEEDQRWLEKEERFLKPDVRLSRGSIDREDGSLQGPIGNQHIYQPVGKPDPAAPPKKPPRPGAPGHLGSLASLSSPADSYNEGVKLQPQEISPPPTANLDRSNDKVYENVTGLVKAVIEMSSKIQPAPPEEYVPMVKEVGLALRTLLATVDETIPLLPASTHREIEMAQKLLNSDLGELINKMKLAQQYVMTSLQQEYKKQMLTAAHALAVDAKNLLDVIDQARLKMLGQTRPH

Row | SMILES | inhibition (MDA-MB-231 [1]) | inhibition (MDA-MB-231 [2]) | Activity (MDA-MB-231 [3]) | Activity (MDA-MB-231 [4]) | Activity (MDA-MB-231 [5]) | Activity (MDA-MB-231 [6]) | Activity (MDA-MB-231 [7]) | inhibition [8] | adhesion % at 30 µM (MDA-MB-231 [9]) [%] | adhesion % at 20 µM (MDA-MB-231 [10]) [%] | adhesion % at 10 µM (MDA-MB-231 [11]) [%] | inhibition (MDA-MB-231 [12]) | inhibition (MDA-MB-231 [13]) | Activity (MDA-MB-231 [14]) | IC50 (MDA-MB-231 [14]) [µM]
1 | CCCCCCCCCCCCCC(=O)NCCNC(=O)C(C)(C)C(=O)NCC(=O)O | Active | Active | Active | inactive | – | – | – | – | – | – | – | – | – | – | –
2 | CCCCCCCCCCCCCC(=O)NCCNC(=O)C(C)(C)C(=O)NCCO[C@@H]1O[C@H](COC(C)=O)[C@H](OC(C)=O)[C@H](OC(C)=O)[C@H]1OC(C)=O | – | Active | Active | inactive | inactive | Dose-dependent effect | inactive | Dose-dependent effect | 58 | 69 | 79 | Dose-dependent effect | Dose-dependent effect | Dose-dependent effect | 11.8
3 | CCCCCCCCCCCCCC(=O)NCCNC(=O)C(C)(C)C(=O)NCCO[C@H]1O[C@H](COC(C)=O)[C@@H](OC(C)=O)[C@H](OC(C)=O)[C@@H]1OC(C)=O | – | Active | Active | inactive | inactive | Dose-dependent effect | inactive | Dose-dependent effect | – | – | – | Dose-dependent effect | Dose-dependent effect | Dose-dependent effect | 11.7
4 | CCCCCCCCCCCCCC(=O)NCCNC(=O)C(C)(C)C(=O)NCCO[C@@H]1O[C@H](COC(C)=O)[C@@H](O[C@@H]2O[C@H](COC(C)=O)[C@H](OC(C)=O)[C@H](OC(C)=O)[C@H]2OC(C)=O)[C@H](OC(C)=O)[C@H]1OC(C)=O | – | Active | Active | inactive | – | – | – | – | – | – | – | Dose-dependent effect | Dose-dependent effect | – | > 50
